The results in this text go back to ChEMBL document CHEMBL1641591, “Inhibition of monoamine oxidase by selected C5- and C6-substituted isatin analogues” (Bioorg Med Chem, 2011).

Series [1] concerns the target T1, Amine oxidase [flavin-containing] A (Homo sapiens, UniProt P21397).
T1 sequence (P21397 whole entry): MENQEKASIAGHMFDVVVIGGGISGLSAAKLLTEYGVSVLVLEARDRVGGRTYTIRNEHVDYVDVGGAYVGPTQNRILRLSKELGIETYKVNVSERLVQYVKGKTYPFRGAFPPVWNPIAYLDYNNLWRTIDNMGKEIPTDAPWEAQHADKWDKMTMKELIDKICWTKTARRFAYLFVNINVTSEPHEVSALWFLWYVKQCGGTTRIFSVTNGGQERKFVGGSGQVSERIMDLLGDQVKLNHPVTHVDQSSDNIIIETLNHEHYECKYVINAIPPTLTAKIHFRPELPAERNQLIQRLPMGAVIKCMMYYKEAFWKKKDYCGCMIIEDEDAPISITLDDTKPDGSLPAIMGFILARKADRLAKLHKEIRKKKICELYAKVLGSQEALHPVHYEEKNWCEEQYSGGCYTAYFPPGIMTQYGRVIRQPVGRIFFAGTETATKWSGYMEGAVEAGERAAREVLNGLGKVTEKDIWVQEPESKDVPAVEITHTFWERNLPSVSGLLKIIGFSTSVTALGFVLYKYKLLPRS
As to the kind of experiment: Inhibition of human recombinant MAOA expressed in insect cells by fluorescence assay. In a few lines:
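Insect-cell microsomal recombinant human MAO-A (0.0075 mg/mL) in 100 mM potassium phosphate, pH 7.4, made isotonic with KCl, with 45 µM kynuramine. Incubated 20 min at 37 °C and stopped with NaOH. 4-Hydroxyquinoline was read by fluorescence (ex 310/em 400 nm) against a calibration curve.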

Series [2] concerns the target T2, Amine oxidase [flavin-containing] B (Homo sapiens, UniProt P27338).
T2 sequence (P27338 whole entry): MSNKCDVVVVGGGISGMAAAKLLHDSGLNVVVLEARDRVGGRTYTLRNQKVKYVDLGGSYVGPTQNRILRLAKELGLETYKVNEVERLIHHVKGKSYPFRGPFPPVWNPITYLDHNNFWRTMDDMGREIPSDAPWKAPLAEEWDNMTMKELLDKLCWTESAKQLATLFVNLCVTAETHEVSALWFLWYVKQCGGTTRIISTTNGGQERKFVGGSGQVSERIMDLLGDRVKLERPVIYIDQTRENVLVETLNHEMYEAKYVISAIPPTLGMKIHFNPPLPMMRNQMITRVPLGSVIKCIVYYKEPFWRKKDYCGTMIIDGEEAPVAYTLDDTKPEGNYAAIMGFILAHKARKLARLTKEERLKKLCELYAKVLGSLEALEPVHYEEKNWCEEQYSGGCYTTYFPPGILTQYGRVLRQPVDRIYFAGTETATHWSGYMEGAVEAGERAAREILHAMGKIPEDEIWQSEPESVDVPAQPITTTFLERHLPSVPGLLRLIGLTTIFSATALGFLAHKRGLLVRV
Description: Inhibition of human recombinant MAOB expressed in insect cells by fluorescence assay. The series is classed as cell-based.

For another series, the species on record is Homo sapiens. Description: Selectivity ratio of Ki for human recombinant MAOA to Ki for human recombinant MAOB. In a few lines:
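Ki values were obtained from duplicate kynuramine-oxidation IC50 data for insect-cell recombinant human MAO-A and MAO-B by the Cheng–Prusoff equation. […] The ratio is Ki(MAO-A)/Ki(MAO-B).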

Series [3] deals with T2, Amine oxidase [flavin-containing] B. Description: Inhibition of human recombinant MAOB expressed in insect cells at 100 uM by fluorescence assay.
Series [4] deals with T1, Amine oxidase [flavin-containing] A. Description: Inhibition of human recombinant MAOA expressed in insect cells at 100 uM by fluorescence assay.
Series [5] has as its target T2, Amine oxidase [flavin-containing] B. As to the kind of experiment: Competitive inhibition of human recombinant MAOB expressed in insect cells at 0.125 to 0.5 uM by Lineweaver-Burk plot analysis. In a few lines:
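Recombinant human MAO-B from insect cells (0.015 mg/mL) was run with 15–90 µM kynuramine, without inhibitor and with 0.125, 0.25 or 0.5 µM inhibitor. The assay was otherwise the standard fluorescence procedure. Lineweaver–Burk plots were fitted by linear regression.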

Series [6] shares this target. As to the kind of experiment: Inhibition of human recombinant MAOB expressed in insect cells at 2.8 uM by fluorescence assay. The conditions noted are these: TDE = time-dependent effect.
In series [7] the target is T1, Amine oxidase [flavin-containing] A. As to the kind of experiment: Inhibition of human recombinant MAOA expressed in insect cells at 9.76 uM by fluorescence assay. The note with it: TDE = time-dependent effect. In a few lines: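 Reversibility test: recombinant human MAO-A (0.03 mg/mL) was preincubated 0, 15, 30 or 60 min at 37 °C with 9.76 µM inhibitor in isotonic pH 7.4 phosphate buffer. […] Residual rate was measured by 4-hydroxyquinoline fluorescence, in triplicate, mean ± SD.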

Series [8] shares this target. As to the kind of experiment: Competitive inhibition of human recombinant MAOA expressed in insect cells at 2.5 to 10 uM by Lineweaver-Burk plot analysis.

As usually defined, the IC50 is the concentration that inhibits the measured activity by half. The term Ki denotes a dissociation constant, usually derived from enzyme kinetics or from competition with a known ligand.

With `Nc1ccc(Oc2ccccc2)cc1` [4-PHENOXYANILINE], the IC50 in [1] was determined as 91.4 µM; in series [2] it was 303 µM. Also, the Ki is 24.1 µM in series [1] and 131 µM in [2]. Also, the Ratio Ki in the series filed under Homo sapiens amounted to 0.185.

Consider `O=C1Nc2cc(-c3ccccc3)ccc2C1=O`, for which the IC50 turned out to be 4.64 µM in [1] and 8.52 µM in series [2]. Besides, the Ki in series [1] came out at 1.22 µM; in [2], 3.67 µM. Also, the Ratio Ki in the series filed under Homo sapiens amounted to 0.333.

`O=C1Nc2cc(OCc3ccccc3)ccc2C1=O`: in series [1], the IC50 was 72.4 µM and the Ki stood at 19.1 µM. Besides, in series [2], the IC50 worked out at 0.138 µM and the Ki amounted to 0.059 µM. The Ratio Ki in the series filed under Homo sapiens is 321.

Regarding `Nc1ccc(-c2ccccc2)cc1` [BIPHENYL-4-AMINE], the “inhibition (INH)” value in series [3] and in [4] was “Not Active” throughout.

For the compound `Nc1ccc(OCc2ccccc2)cc1` [4-BENZYLOXYANILINE], in [1], the IC50 is 191 µM and the Ki came to 50.3 µM. Moreover, in [2], the IC50 amounted to 12.8 µM and the Ki was 5.51 µM. The Ratio Ki in the series listed under Homo sapiens amounted to 9.13.

`Nc1ccc(/C=C/c2ccccc2)cc1` [(E)-4-STYRYLANILINE]: in [1], the IC50 came out at 25.3 µM and the Ki is 6.67 µM. Further, in series [2], the IC50 amounted to 6.34 µM and the Ki is 2.73 µM. Also, the Ratio Ki in the series listed under Homo sapiens worked out at 2.44.

Regarding `O=C1Nc2ccc(/C=C/c3ccccc3)cc2C1=O`, the IC50 in series [1] is 0.233 µM; in series [2], 0.009 µM. In addition, the Ki in series [1] worked out at 0.061 µM; in [2], 0.004 µM. Further, the Ratio Ki in the series filed under Homo sapiens amounted to 15.8.

For `Nc1cccc(/C=C/c2ccccc2)c1`, the IC50 in [1] came out at 30.4 µM; in [2], 5.74 µM. Moreover, the Ki in series [1] is 8.01 µM; in series [2], 2.47 µM. The Ratio Ki in the series listed under Homo sapiens was 3.24.

As for `O=C1Nc2ccc(CCc3ccccc3)cc2C1=O`, the “inhibition (INH)” value in [5] was “Active”; in series [6] it was “tde”; in series [7], “tde”; in series [8] it was “Active”. Besides, the IC50 in series [1] stood at 4.88 µM; in [2], 1.4 µM. In addition, the Ki in series [1] is 1.29 µM; in series [2], 0.603 µM. The Ratio Ki in the series listed under Homo sapiens was 2.13.

For `O=C1Nc2ccc(CCCCc3ccccc3)cc2C1=O`, the IC50 turned out to be 2.19 µM in [1] and 0.00066 µM in series [2]. For the same compound, the Ki in series [1] was determined as 0.577 µM; in series [2] it was 0.00028 µM. The Ratio Ki in the series listed under Homo sapiens is 2030.

With `O=C1Nc2ccc(-c3ccccc3)cc2C1=O`, in series [1], the IC50 is 0.562 µM and the Ki was 0.148 µM. Moreover, in [2], the IC50 was 1.19 µM and the Ki was 0.513 µM. Besides, the Ratio Ki in the series listed under Homo sapiens is 0.289.

As for `O=C1Nc2ccc(Oc3ccccc3)cc2C1=O`, the IC50 is 9.44 µM in series [1] and 1.54 µM in [2]. The Ki in series [1] was determined as 2.49 µM; in series [2] it was 0.663 µM. Besides, in the series listed under Homo sapiens, the Ratio Ki worked out at 3.75.

As for `Nc1cccc(CCc2ccccc2)c1`, in series [1], the IC50 came to 355 µM and the Ki was determined as 93.5 µM.

Consider `O=C1Nc2cc(Oc3ccccc3)ccc2C1=O`, for which, in series [1], the IC50 amounted to 62.2 µM and the Ki was 16.4 µM. Besides, in series [2], the IC50 was 9.91 µM and the Ki was found to be 4.27 µM. Also, in the series listed under Homo sapiens, the Ratio Ki was 3.84.

Regarding `Nc1cccc(Oc2ccccc2)c1` [3-PHENOXYANILINE], in series [4], the “inhibition (INH)” value is reported as “Not Active”.

As to `O=C1Nc2ccc(OCc3ccccc3)cc2C1=O`, the IC50 was 4.62 µM in series [1] and 0.103 µM in series [2]. Further, the Ki in series [1] was 1.22 µM; in [2], 0.044 µM. Besides, the Ratio Ki in the series listed under Homo sapiens amounted to 27.4.

In the case of `Nc1cccc(-c2ccccc2)c1`, the “inhibition (INH)” value in series [3] was “Not Active”. Besides, in series [1], the IC50 was 68.6 µM and the Ki turned out to be 18.1 µM.

Take `O=C1Nc2cc(CCc3ccccc3)ccc2C1=O`: in series [1], the IC50 worked out at 6.93 µM and the Ki is 1.83 µM. Also, in [2], the 50% inhibitory concentration (IC50) was found to be 9.93 µM and the Ki was 4.28 µM. Besides, the Ratio Ki in the series filed under Homo sapiens was determined as 0.427.

With `Nc1cccc(OCc2ccccc2)c1` [3-(BENZYLOXY)ANILINE], in [1], the IC50 is 466 µM and the Ki was found to be 123 µM. In [2], the IC50 amounted to 23.4 µM and the Ki is 10.1 µM. For the same compound, the Ratio Ki in the series filed under Homo sapiens was 12.2.

In the case of `O=C1Nc2cc(/C=C/c3ccccc3)ccc2C1=O` [(E)-6-STYRYLISATIN], in [1], the IC50 came to 2.72 µM and the Ki was found to be 0.717 µM.

`Nc1ccc(Oc2ccc(Cl)cc2)cc1`: in series [1], the IC50 amounted to 29.3 µM and the Ki is 7.72 µM. For the same compound, in series [2], the IC50 was 16.8 µM and the Ki amounted to 7.24 µM. The Ratio Ki in the series listed under Homo sapiens turned out to be 1.07.

Turning to `Nc1ccc(CCc2ccccc2)cc1`, in series [1], the IC50 was 131 µM and the Ki was found to be 34.5 µM.

Turning to `Cl.Nc1ccc(CCCCc2ccccc2)cc1`, in series [2], the IC50 is 5.55 µM and the Ki was found to be 2.39 µM. Besides, in series [4], the “inhibition (INH)” value is “Not Active”.

`O=C1Nc2ccc(Oc3ccc(Cl)cc3)cc2C1=O`: in series [1], the IC50 turned out to be 12.2 µM and the Ki turned out to be 3.21 µM. Besides, in [2], the IC50 stood at 0.066 µM and the Ki came to 0.028 µM. The Ratio Ki in the series filed under Homo sapiens came to 113.
